Consider 11 compounds from ChEMBL document CHEMBL1143597, “Thrombospondin-1 mimetic peptide inhibitors of angiogenesis and tumor growth: design, synthesis, and optimization of pharmacokinetics and biological activities” (J Med Chem, 2005).

Molecules are shown by their SMILES. Where a SMILES comes first, the peptide text is derived from it. [ ]: non-standard residue; d: D form. d(aIle) = CC[C@H](C)[C@@H](N)C(=O)O; Nva = CCC[C@H](N)C(=O)O; Sar = CNCC(=O)O

As usually defined, the IC50 is the concentration at which inhibition is half-maximal. High values mean a need for much substance, low ones inhibition by little substance.

Assay [1] can be described thus: In vitro inhibitory concentration against HMVE cell migration was determined. The assay is classed as functional, cell-based. The following applies: Homo sapiens. In a few lines: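 Primary HMVEC grown to 80-90% confluency, starved 18 h in EBM with 5% FCS, labelled with calcein AM 30 min at room temperature. Cells with or without compound (in D5W) are placed above a filter with VEGF (10 ng) below, then held 4 h at 37 °C, 5% CO2. Unmigrated cells are wiped off and fluorescence is read (485/530). % inhibition is taken versus the VEGF positive control.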

Assay [2] in a line: In vitro inhibitory concentration against HMVEC endothelial tube formation was determined; […]. The assay is classed as functional, Homo sapiens.
Assay [3] is described as follows: In vitro inhibitory concentration against HMVEC endothelial tube formation was determined; 200 - 100 nM. The assay is classed as functional, Homo sapiens.
A short description of assay [4]: Inhibitory concentration against TSP-1 binding towards HMVEC cell line migration. The following applies: Homo sapiens. The assay is classed as functional, cell-based.
Assay [5] is described as follows: In vitro inhibitory concentration against HMVEC endothelial tube formation was determined; 0.25 - 0.10 nM. The assay is classed as functional, Homo sapiens.
Assay [6] in a line: In vitro inhibitory concentration against HMVEC endothelial tube formation was determined; 50 - 25 nM. The assay is classed as functional, Homo sapiens.
Assay [7] in a line: In vitro inhibitory concentration against HMVEC endothelial tube formation was determined. Type of assay: functional, Homo sapiens.

Take `CCC[C@H](NC(=O)[C@@H](NC(=O)[C@H](NC(=O)[C@@H](NC(=O)CNC(=O)CN(C)C(=O)CCC(=O)O)C(C)C)[C@H](C)CC)[C@@H](C)O)C(=O)N[C@H](C(=O)N[C@@H](CCCN=C(N)N)C(=O)N1CCC[C@H]1C(=O)NCC)[C@@H](C)CC`: the concentration for half-maximal inhibition (IC50) in assay [1] stood at 0.26 nM; in assay [2] it was 10 nM.

For `CCC[C@H](NC(=O)[C@@H](NC(=O)[C@H](NC(=O)[C@@H](NC(=O)CNC(=O)CN(C)C(C)=O)C(C)C)[C@H](C)CC)[C@@H](C)O)C(=O)N[C@H](C(=O)N[C@@H](CCCN=C(N)N)C(=O)N1CCC[C@H]1C(=O)NCC)[C@@H](C)CC` [ABT 510] (Ac-[Sar]GV[dI]T[Nva]IRP-NHEt), the values for the half-inhibitory concentration (IC50) in assay [3] and in assay [4] were 200 nM and 0.03 nM, respectively.

Compound `CCC[C@H](NC(=O)[C@@H](NC(=O)[C@H](NC(=O)[C@@H](NC(=O)CNC(C)=O)C(C)C)[C@H](C)CC)[C@@H](C)O)C(=O)N[C@H](C(=O)N[C@@H](CCCN=C(N)N)C(=O)NCC)[C@@H](C)CC` yielded an IC50 in assay [1] of 4.22 nM. Turning to `CCC[C@@H](C(=O)N[C@H](C(=O)N[C@@H](CCCN=C(N)N)C(=O)N1CCC[C@H]1C(=O)NC(C)C)[C@@H](C)CC)N(C)C(=O)[C@@H](NC(=O)[C@H](NC(=O)[C@@H](NC(=O)CNC(=O)CN(C)C(=O)CCC(=O)O)C(C)C)[C@H](C)CC)[C@@H](C)O`, the half-inhibitory concentration (IC50) in assay [1] turned out to be 0.06 nM; in assay [5] it was 0.25 nM.

As for `CCC[C@@H](C(=O)N[C@H](C(=O)N[C@@H](CCCN=C(N)N)C(=O)N1CCC[C@H]1C(=O)NCC)[C@@H](C)CC)N(C)C(=O)[C@@H](NC(=O)[C@H](NC(=O)[C@@H](NC(=O)CNC(=O)CN(C)C(C)=O)C(C)C)[C@H](C)CC)[C@@H](C)O`, the IC50 in assay [1] was found to be 0.54 nM; in assay [6], 50 nM. As to `CCC[C@@H](C(=O)N[C@H](C(=O)N[C@@H](CCCN=C(N)N)C(=O)N1CCC[C@H]1C(=O)NCC)[C@@H](C)CC)N(C)C(=O)[C@@H](NC(=O)[C@H](NC(=O)[C@@H](NC(=O)CNC(=O)CN(C)C(=O)CCC(=O)O)C(C)C)[C@H](C)CC)[C@@H](C)O`, the half-inhibitory concentration (IC50) in assay [1] is 0.45 nM; in assay [2] it was 10 nM. For the compound `CCNC(=O)[C@H](CCCN=C(N)N)NC(=O)[C@@H](NC(=O)[C@H](CCCN=C(N)N)NC(=O)[C@@H](NC(=O)[C@H](NC(=O)[C@@H](NC(=O)CNC(C)=O)C(C)C)[C@H](C)CC)[C@@H](C)O)[C@@H](C)CC`, in assay [1], the IC50 is over 100 nM. As for `CCC[C@H](NC(=O)[C@@H](NC(=O)[C@H](NC(=O)[C@@H](NC(=O)CNC(=O)CN(C)C(C)=O)C(C)C)[C@@H](C)CC)[C@@H](C)O)C(=O)N[C@H](C(=O)N[C@@H](CCCNC(=N)N)C(=O)N1CCC[C@H]1C(=O)NCC)[C@@H](C)CC` [ABT-510] (Ac-[Sar]GV[d(aIle)]T[Nva]IRP-NHEt), the IC50 worked out at 10 nM in assay [2] and 0.89 nM in assay [4].

As for `CCC[C@H](NC(=O)[C@@H](NC(=O)[C@H](NC(=O)[C@@H](NC(=O)CNC(C)=O)C(C)C)[C@H](C)CC)[C@@H](C)O)C(=O)N[C@H](C(=O)N[C@@H](CCCN=C(N)N)C(=O)N1CCC[C@H]1C(=O)NCC)[C@@H](C)CC`, half-maximal inhibition in assay [1] (IC50) was put at 0.07 nM. Take `CCC[C@H](NC(=O)[C@@H](NC(=O)[C@H](NC(=O)[C@@H](NC(=O)CNC(=O)CN(C)C(C)=O)C(C)C)[C@H](C)CC)[C@@H](C)O)C(=O)N[C@H](C(=O)N[C@@H](CCCN=C(N)N)C(=O)N1CCC[C@H]1C(=O)NC(C)C)[C@@H](C)CC`: the values for the half-inhibitory concentration (IC50) in assay [1] and in assay [7] were 29 nM and over 1000 nM, respectively. `CCC[C@H](NC(=O)[C@@H](NC(=O)[C@H](CCCN=C(N)N)NC(=O)[C@@H](NC(=O)[C@H](NC(=O)[C@@H](NC(=O)CNC(C)=O)C(C)C)[C@H](C)CC)[C@@H](C)O)[C@@H](C)CC)C(=O)NCC` showed an IC50 in assay [1] of 1.45 nM.
